Among the data in ChEMBL document CHEMBL4190304, “Peroxynitrite-Scavenging Glycosides from the Stem Bark of Catalpa ovata” (J Nat Prod, 2017) are IC50 values, retold here.

What is called pIC50 is the IC50 on a negative log10 scale, so that one unit is a factor of ten.

pIC50: −log10 of the molar value.

A short description of the experiment: Peroxynitrite scavenging activity assessed as inhibition of DHR 123 oxidation after 5 mins in presence of SIN-1 by fluorescence assay. It is filed as functional. The method, boiled down:
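ONOO− generated by decomposition of SIN-1 (10 μM) in buffer of 90 mM NaCl, 50 mM Na3PO4, 5 mM KCl, 100 μM DTPA, pH 7.4 (N2-purged, on ice), with DHR 123 working solution 5 μM. Fluorescence read (ex 480/em 530 nm) 5 min after treatment with and without SIN-1. Final minus background intensity gives % inhibition of oxidation; IC50, mean ± SD, three independent experiments. DL-penicillamine positive control.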
Regarding `O=C(OC1C[C@@]2(O)COC3C[C@@H](O[C@@H]4O[C@H](CO)[C@@H](O)[C@H](O)[C@H]4O)[C@H]2[C@H]1C3)c1ccc(O)cc1` (some centres undefined), the pIC50 is 4.12.
Under `COc1cc(/C=C/C(=O)OC[C@]23O[C@H]2[C@@H](OC(=O)/C=C/c2ccc(O)c(OC)c2)[C@@H]2C=CO[C@@H](O[C@@H]4O[C@H](CO)[C@@H](O)[C@H](O)[C@H]4O)[C@@H]23)ccc1O` stands 6.06.
Under `COc1cc(/C=C/C(=O)O[C@H]2[C@@H]3CCO[C@@H](O[C@@H]4O[C@H](CO)[C@@H](O)[C@H](O)[C@H]4O)[C@@H]3[C@@]3(CO)O[C@@H]23)ccc1O` stands 5.66.
Under `O=C(/C=C/c1ccc(O)cc1)OC[C@@]1(O)CO[C@@H](O[C@H]2[C@H](OCCc3ccc(O)cc3)O[C@H](CO)[C@@H](O)[C@@H]2O)[C@@H]1O` stands 5.35; under `COc1cc(/C=C/C(=O)OC[C@H]2O[C@@H](Oc3ccc(O)cc3OC)[C@H](O)[C@@H](O)[C@@H]2O)ccc1O`, 6.32.
For the compound `COc1cc(/C=C/C(=O)O[C@@H]2C[C@@](O)(CO)[C@H]3[C@H](O[C@@H]4O[C@H](CO)[C@@H](O)[C@H](O)[C@H]4O)OC=C[C@H]32)ccc1O`, the pIC50 is 5.70.
Consider `COc1cc(C(=O)OC[C@@]2(O)CO[C@@H](O[C@H]3[C@H](OCCc4ccc(O)cc4)O[C@H](CO)[C@@H](O)[C@@H]3O)[C@@H]2O)ccc1O`, for which the pIC50 was 5.07.
In the case of `COC/C=C/c1cc(OC)c2c(c1)[C@H](CO[C@@H]1O[C@H](COC(=O)/C=C/c3ccc(O)c(OC)c3)[C@@H](O)[C@H](O)[C@H]1O)[C@@H](c1ccc(O)c(OC)c1)O2`, the negative logarithm of the IC50 (pIC50) was 6.47.
For `O=C(O[C@@H]1C[C@@](O)(CO)[C@H]2[C@H](O[C@@H]3O[C@H](CO)[C@@H](O)[C@H](O)[C@H]3O)OCC[C@H]21)c1ccc(O)cc1` the value was 4.40; for `OC[C@H]1O[C@@H](OCCc2ccc(O)cc2)[C@H](O[C@@H]2OC[C@](O)(CO)[C@H]2O)[C@@H](O)[C@@H]1O`, 4.80.
Under `COc1ccc(C(=O)O[C@H]2[C@@H]3C=CO[C@@H](O[C@@H]4O[C@H](CO)[C@@H](O)[C@H](O)[C@H]4O)[C@@H]3[C@@]3(CO)O[C@@H]23)cc1OC` stands < 4.00; under `COc1cc(/C=C/C(=O)OC[C@H]2O[C@@H](Oc3ccc(CO)cc3OC)[C@H](O)[C@@H](O)[C@@H]2O)ccc1O`, 6.77; under `COc1cc(/C=C/C(=O)OC[C@H]2O[C@@H](OCCC3(O)CCC(=O)CC3)[C@H](O)[C@@H](O)[C@@H]2O)ccc1O`, 5.99.
For `CC(C)(S)C(N)C(=O)O` (racemic) [DL-PENICILLAMINE] the value was 5.47.
As for `COc1cc(/C=C/C(=O)OC[C@H]2O[C@@H](OCCc3ccc(O)cc3)[C@H](O)[C@@H](O)[C@@H]2O)ccc1O`, the pIC50 was 6.85.
For the compound `O=C(O[C@H]1[C@@H]2C=CO[C@@H](O[C@@H]3O[C@H](CO)[C@@H](O)[C@H](O)[C@H]3O)[C@@H]2[C@@]2(CO)O[C@@H]12)c1ccc(O)cc1` [CATALPOSIDE], the negative-log IC50 (pIC50) is < 4.00.
In the case of `COc1cc(/C=C/C(=O)OC[C@H]2O[C@@H](OC[C@@H]3c4cc(/C=C/C=O)cc(OC)c4O[C@H]3c3ccc(O)c(OC)c3)[C@H](O)[C@@H](O)[C@@H]2O)ccc1O`, the pIC50 was 6.10.
As for `COc1ccc(/C=C/C(=O)O[C@@H]2C[C@@](O)(CO)[C@H]3[C@H](O[C@@H]4O[C@H](CO)[C@@H](O)[C@H](O)[C@H]4O)OC=C[C@H]32)cc1O`, the pIC50 is 5.41.
For `COc1cc(C(=O)O[C@H]2[C@@H]3C=CO[C@@H](O[C@@H]4O[C@H](CO)[C@@H](O)[C@H](O)[C@H]4O)[C@@H]3[C@@]3(CO)O[C@@H]23)ccc1O` [PICROSIDE II] the value was 5.22; for `C[C@]1(O)C[C@@H](OC(=O)c2ccc(O)cc2)[C@@H]2CCO[C@@H](O[C@@H]3O[C@H](CO)[C@@H](O)[C@H](O)[C@H]3O)[C@@H]21`, 5.08.
Under `COc1ccc(/C=C/C(=O)O[C@H]2[C@@H]3C=CO[C@@H](O[C@@H]4O[C@H](CO)[C@@H](O)[C@H](O)[C@H]4O)[C@@H]3[C@@]3(CO)O[C@@H]23)cc1` stands 4.11; under `COc1cc(/C=C/C(=O)O[C@H]2[C@@H]3C=CO[C@@H](O[C@@H]4O[C@H](CO)[C@@H](O)[C@H](O)[C@H]4O)[C@@H]3[C@@]3(CO)O[C@@H]23)ccc1O`, 5.80; under `COc1cc(/C=C/C(=O)OC[C@H]2O[C@@H](O[C@@H]3OC=C[C@H]4[C@H](OC(=O)/C=C/c5ccc(O)c(OC)c5)[C@@H]5O[C@]5(CO)[C@@H]34)[C@H](O)[C@@H](O)[C@@H]2O)ccc1O`, 5.96.
For `COc1ccc(C(=O)O[C@H]2[C@@H]3C=CO[C@@H](O[C@@H]4O[C@H](CO)[C@@H](O)[C@H](O)[C@H]4O)[C@@H]3[C@@]3(CO)O[C@@H]23)cc1` the value was 4.44.
With `O=C(/C=C/c1ccc(O)cc1)O[C@H]1[C@@H]2C=CO[C@@H](O[C@@H]3O[C@H](CO)[C@@H](O)[C@H](O)[C@H]3O)[C@@H]2[C@@]2(CO)O[C@@H]12` [SPECIOSIDE], the pIC50 is 4.87.
Under `O=C(OC[C@@]1(O)CO[C@@H](O[C@H]2[C@H](OCCc3ccc(O)cc3)O[C@H](CO)[C@@H](O)[C@@H]2O)[C@@H]1O)c1ccc(O)cc1` stands 4.44; under `O=C(O[C@H]1[C@@H]2CCO[C@@H](O[C@@H]3O[C@H](CO)[C@@H](O)[C@H](O)[C@H]3O)[C@@H]2[C@@]2(CO)O[C@@H]12)c1ccc(O)cc1`, 4.23; under `COc1cc(CCO[C@@H]2O[C@H](CO)[C@@H](O)[C@H](O[C@@H]3O[C@H](C)[C@@H](O)[C@H](O)[C@H]3O)[C@H]2O)ccc1O`, 5.11.
`COc1cc(/C=C/C(=O)OC[C@H]2OC(OC[C@H]3[C@@H](Cc4ccc(O)c(OC)c4)CO[C@@H]3c3ccc(O)c(OC)c3)[C@H](O)[C@@H](O)[C@@H]2O)ccc1O` (some centres undefined): the pIC50 was 6.09.
